# Experimental data: ChEMBL document CHEMBL2016433 (Bioorg Med Chem, 2012)
# Active and inactive are the calls of the source.
# What was measured:
# U-937 [1] = assay: Cytostatic against human U937 cells assessed as reduction in absolute number of total cells after 24 hrs by haemocytometry; type: functional, cell-based
# In short: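 U937 cells, 5×10^4 per well in RPMI-1640 with 5% FBS, 2 mM L-glutamine and penicillin-streptomycin, were exposed to 1 in 10 serial dilutions from 100 µM to 1 µM (stocks 20 mM in DMSO or medium), or to vehicle, for 24 h at 37 °C in CO₂. Total cells were counted by haemocytometer; mean and SD of at least three determinations.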
# U-937 [2] = assay: Induction of apoptosis in human U937 cells after 24 hrs by acridine orange staining based microscopy; type: functional, cell-based
# In short: (§1)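 U937 cells were treated for 24 h at 37 °C with 1–100 µM compound or vehicle, then stained with acridine orange. Over 600 cells were scored by fluorescence microscopy; apoptosis was defined as uniformly stained nuclei with chromatin condensation or nuclear fragmentation. Mean and SD of at least three determinations.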
# U-937 [3] = assay: Cytotoxicity against human U937 cells assessed as induction of cell death at 1 to 100 microM after 24 hrs by trypan blue exclusion method; type: functional, cell-based
# U-937 [4] = assay: Induction of cell death in human U937 cells assessed at 1 to 100 microM after 24 hrs by trypan blue exclusion method relative to untreated control; type: functional
# In short: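 U937 cells (5×10^4 per well) exposed for 24 h at 37 °C, 5% CO₂ to 1 in 10 serial dilutions from 1 to 100 µM in RPMI-1640 with 5% FBS. Compounds came from 20 mM stocks in DMSO or medium. Controls got vehicle at equal amounts. Membrane-permeable cells were counted by trypan blue exclusion in a haemocytometer and expressed as percent. Mean and standard deviation from at least three determinations.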
# U-937 [5] = assay: Induction of apoptosis in human U937 cells expressing mouse Bcl-2 gene assessed as expression of Bcl-2 protein at 1 to 100 uM by acridine orange based microscopy; type: functional, cell-based
# In short: (§2)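 U937 stable transfectants carrying murine bcl-2 (U937mBCL2) or empty pMEP vector were kept in medium with hygromycin B 50 µg/mL. They were treated for 24 h with compound or DMSO. Apoptotic nuclei were scored by fluorescence microscopy after acridine orange staining; mean and SD of three determinations.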
# U-937 [6] = assay: Induction of apoptosis in human U937 cells expressing pMEP assessed as expression of Bcl-2 protein at 1 to 100 uM by acridine orange based microscopy; type: functional, cell-based; in short: as §2
# MOLT-3 [7] = assay: Cytotoxicity against human MOLT3 cells assessed as cell viability after 24 hrs; type: functional, cell-based; details: MOLT-3, 24 h
# MOLT-3 [8] = assay: Cytotoxicity against human MOLT3 cells after 24 hrs by trypan blue exclusion assay; type: functional
# MOLT-3 [9] = assay: Induction of apoptosis in human MOLT3 cells after 24 hrs by acridine orange staining based fluorescence microscopy; type: functional
# In short: (§3)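 HeLa, MOLT-3 and THP-1 cells were treated with increasing concentrations for 24 h, then stained with acridine orange and more than 600 cells scored by fluorescence microscopy for condensed or fragmented nuclei. AC30 is the concentration giving 30% apoptotic cells, from a best-fit curve versus log concentration.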
# THP-1 [10] = assay: Cytotoxicity against human THP1 cells assessed as cell viability after 24 hrs; type: functional, cell-based; details: THP-1, 24 h
# THP-1 [11] = assay: Cytotoxicity against human THP1 cells after 24 hrs by trypan blue exclusion assay; type: functional
# THP-1 [12] = assay: Induction of apoptosis in human THP1 cells after 24 hrs by acridine orange staining based fluorescence microscopy; type: functional; in short: as §3
# HeLa [13] = assay: Cytotoxicity against human HeLa cells assessed as cell viability after 24 hrs; type: functional, cell-based
# In short: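 MOLT-3, THP-1 and HeLa cells were treated with increasing concentrations for 24 h at 37 °C, 5% CO₂. Total cells were counted by haemocytometer with trypan blue. IC50 is the concentration cutting total cell count by 50%, taken from a best-fit curve of the value versus log concentration.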
# HeLa [14] = assay: Cytotoxicity against human HeLa cells after 24 hrs by trypan blue exclusion assay; type: functional
# In short: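 MOLT-3, THP-1 or HeLa cells were grown in RPMI 1640 with 5–10% FBS; for THP-1 the medium also held 10 mM HEPES, 1 mM pyruvate and 4.5 g/L glucose. Cells were seeded in 96 wells with increasing compound concentrations and incubated 24 h at 37 °C, 5% CO₂. CC30 is the concentration giving 30% trypan blue-positive cells, taken from a best-fit curve of y versus log x.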
# HeLa [15] = assay: Induction of apoptosis in human HeLa cells after 24 hrs by acridine orange staining based fluorescence microscopy; type: functional; in short: as §3
# HT-29 [16] = assay: Cytotoxicity against human HT-29 cells assessed as cell viability after 48 hrs; type: functional, cell-based; details: HT-29, 48 h
# In short: (§4)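 HT-29, HepG2 and MCF7 cells were treated in wells with increasing concentrations for 48 h at 37 °C, 5% CO₂. Total cell count was taken by haemocytometer. IC50 is the concentration inhibiting total count by 50%, from a best-fit curve of the value versus log concentration.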
# HT-29 [17] = assay: Cytotoxicity against human HT-29 cells after 48 hrs by trypan blue exclusion assay; type: functional
# In short: (§5)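 Adherent HT-29, HepG2 and MCF7 cells were seeded in 96 wells with increasing concentrations and incubated 48 h at 37 °C, 5% CO₂. Trypan blue exclusion was done directly in the culture wells. CC30 is the concentration giving 30% cytotoxicity, from a best-fit curve versus log concentration.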
# HT-29 [18] = assay: Cytotoxicity against human HT-29 cells assessed as compound concentration causing 30% reduction in formazan product formation after 48 hrs by MTS assay; type: functional; details: HT-29, 48 h
# In short: (§6)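 HT-29, HepG2 and MCF7 cells were exposed to increasing concentrations for 48 h. MTS reagent was then added directly to the wells, incubated a further 4 h, and absorbance read at 490 nm. MAIC30 is the concentration reducing formazan formation by 30%, from a best-fit curve versus log concentration.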
# HepG2 [19] = assay: Cytotoxicity against human HepG2 cells assessed as cell viability after 48 hrs; type: functional, cell-based; details: HepG2, 48 h; in short: as §4
# HepG2 [20] = assay: Cytotoxicity against human HepG2 cells after 48 hrs by trypan blue exclusion assay; type: functional; in short: as §5
# HepG2 [21] = assay: Cytotoxicity against human HepG2 cells assessed as compound concentration causing 30% reduction in formazan product formation after 48 hrs by MTS assay; type: functional; details: HepG2, 48 h; in short: as §6
# MCF7 [22] = assay: Cytotoxicity against human MCF7 cells assessed as cell viability after 48 hrs; type: functional, cell-based; details: MCF7, 48 h; in short: as §4
# MCF7 [23] = assay: Cytotoxicity against human MCF7 cells after 48 hrs by trypan blue exclusion assay; type: functional; in short: as §5
# MCF7 [24] = assay: Cytotoxicity against human MCF7 cells assessed as compound concentration causing 30% reduction in formazan product formation after 48 hrs by MTS assay; type: functional; details: MCF7, 48 h; in short: as §6
# U-937 [25] = assay: Induction of apoptosis in human U937 cells at 100 uM after 24 hrs by acridine orange staining based microscopy; type: functional, cell-based; in short: as §1
smiles,measurement,setting,value
CC(=O)OC[C@H]1O[C@@H](SSCc2cc(CSS[C@@H]3O[C@H](COC(C)=O)[C@@H](OC(C)=O)[C@H](OC(C)=O)[C@H]3OC(C)=O)cc(CSS[C@@H]3O[C@H](COC(C)=O)[C@@H](OC(C)=O)[C@H](OC(C)=O)[C@H]3OC(C)=O)c2)[C@H](OC(C)=O)[C@@H](OC(C)=O)[C@@H]1OC(C)=O,Activity,U-937 [1],Dose-dependent effect
same,Activity,U-937 [2],inactive
same,Activity,U-937 [3],inactive
same,Activity,U-937 [4],25%
CC(=O)OC[C@H]1O[C@@H](SSCc2ccc(CSS[C@@H]3O[C@H](COC(C)=O)[C@H](OC(C)=O)[C@H](OC(C)=O)[C@H]3OC(C)=O)cc2)[C@H](OC(C)=O)[C@@H](OC(C)=O)[C@H]1OC(C)=O,Activity,U-937 [5],inactive
same,Activity,U-937 [6],Active
same,IC50,MOLT-3 [7],> 100 µM
same,CC30,MOLT-3 [8],29 µM
same,AC30,MOLT-3 [9],24 µM
same,IC50,THP-1 [10],> 100 µM
same,CC30,THP-1 [11],93 µM
same,AC30,THP-1 [12],88 µM
same,IC50,HeLa [13],> 100 µM
same,CC30,HeLa [14],>100 µM
same,AC30,HeLa [15],62 µM
same,IC50,HT-29 [16],63 µM
same,CC30,HT-29 [17],61 µM
same,IC30,HT-29 [18],23 µM
same,IC50,HepG2 [19],51 µM
same,CC30,HepG2 [20],98 µM
same,IC30,HepG2 [21],30 µM
same,IC50,MCF7 [22],38 µM
same,CC30,MCF7 [23],69 µM
same,IC30,MCF7 [24],63 µM
same,Activity,U-937 [3],Active
same,Activity,U-937 [25],Active
Cc1c(CSS[C@@H]2O[C@H](CO)[C@@H](O)[C@H](O)[C@H]2O)c(C)c(CSS[C@@H]2O[C@H](CO)[C@@H](O)[C@H](O)[C@H]2O)c(C)c1CSS[C@@H]1O[C@H](CO)[C@@H](O)[C@H](O)[C@H]1O,Activity,U-937 [2],inactive
same,Activity,U-937 [3],Active
same,Activity,U-937 [4],25%
CCc1c(CSS[C@@H]2O[C@H](CO)[C@@H](O)[C@H](O)[C@H]2O)c(CC)c(CSS[C@@H]2O[C@H](CO)[C@@H](O)[C@H](O)[C@H]2O)c(CC)c1CSS[C@@H]1O[C@H](CO)[C@@H](O)[C@H](O)[C@H]1O,Activity,U-937 [2],inactive
same,Activity,U-937 [3],Active
same,Activity,U-937 [4],25%
CCc1c(CSS[C@@H]2O[C@H](COC(C)=O)[C@@H](OC(C)=O)[C@H](OC(C)=O)[C@H]2OC(C)=O)c(CC)c(CSS[C@@H]2O[C@H](COC(C)=O)[C@@H](OC(C)=O)[C@H](OC(C)=O)[C@H]2OC(C)=O)c(CC)c1CSS[C@@H]1O[C@H](COC(C)=O)[C@@H](OC(C)=O)[C@H](OC(C)=O)[C@H]1OC(C)=O,Activity,U-937 [2],inactive
same,Activity,U-937 [3],Active
same,Activity,U-937 [4],25%
CC(=O)OC[C@H]1O[C@@H](SSCc2ccc(CSS[C@@H]3O[C@H](COC(C)=O)[C@@H](OC(C)=O)[C@H](OC(C)=O)[C@H]3OC(C)=O)cc2)[C@H](OC(C)=O)[C@@H](OC(C)=O)[C@@H]1OC(C)=O,Activity,U-937 [3],Active
